Laboratory results from ChEMBL document CHEMBL3232705, “Discovery of isoquinolinone indole acetic acids as antagonists of chemoattractant receptor homologous molecule expressed on Th2 cells (CRTH2) for the treatment of allergic inflammatory diseases” (J Med Chem, 2014).
Active and inactive are the calls of the source. No cut-off for these calls is given here.

Legend:
Cytochrome P450 2B6 = biological target: T1, Cytochrome P450 2B6 (Homo sapiens, UniProt P20813); assay: Inhibition of CYP2B6 (unknown origin); format: ADME
T1 sequence (P20813 whole entry): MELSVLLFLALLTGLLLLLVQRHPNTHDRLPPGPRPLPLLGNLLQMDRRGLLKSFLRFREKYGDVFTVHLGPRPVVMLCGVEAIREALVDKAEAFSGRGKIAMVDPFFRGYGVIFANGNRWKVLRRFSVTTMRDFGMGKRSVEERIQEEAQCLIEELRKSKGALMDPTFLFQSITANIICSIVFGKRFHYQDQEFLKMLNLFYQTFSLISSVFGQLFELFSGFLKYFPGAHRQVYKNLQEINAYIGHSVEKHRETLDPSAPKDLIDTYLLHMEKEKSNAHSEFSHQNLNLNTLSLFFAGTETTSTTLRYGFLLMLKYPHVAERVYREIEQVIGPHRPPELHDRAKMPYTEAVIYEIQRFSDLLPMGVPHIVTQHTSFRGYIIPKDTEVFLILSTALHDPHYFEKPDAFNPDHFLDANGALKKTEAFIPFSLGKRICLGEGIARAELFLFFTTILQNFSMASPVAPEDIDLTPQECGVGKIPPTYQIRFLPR

Mus musculus [1] = assay: Antiallergic activity in house dust mite-induced allergic airway disease BALB/c mouse model assessed as reduction in total cellularity in bronchoalveolar lavage fluid at 40 mg/kg, po after 72 hrs of HDM challenge; format: functional, organism-based; set-up: dose 40 mg/kg; settings: Lung
How it was run: (§1)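 BALB/c mice given house dust mite intratracheally via a catheter passed through the vocal cords. Test article 40 mg/kg orally once daily; dexamethasone 1 mg/kg ip once daily as reference. Total and differential BAL cells (eosinophils, macrophages, lymphocytes, neutrophils) counted 72 h after HDM challenge. Mean ± SEM, Mann–Whitney U test.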

Cytochrome P450 2C9 = Cytochrome P450 2C9 (Homo sapiens, UniProt P11712); assay: Inhibition of CYP2C9 (unknown origin); format: ADME
Cytochrome P450 2C9, sequence (P11712 whole entry): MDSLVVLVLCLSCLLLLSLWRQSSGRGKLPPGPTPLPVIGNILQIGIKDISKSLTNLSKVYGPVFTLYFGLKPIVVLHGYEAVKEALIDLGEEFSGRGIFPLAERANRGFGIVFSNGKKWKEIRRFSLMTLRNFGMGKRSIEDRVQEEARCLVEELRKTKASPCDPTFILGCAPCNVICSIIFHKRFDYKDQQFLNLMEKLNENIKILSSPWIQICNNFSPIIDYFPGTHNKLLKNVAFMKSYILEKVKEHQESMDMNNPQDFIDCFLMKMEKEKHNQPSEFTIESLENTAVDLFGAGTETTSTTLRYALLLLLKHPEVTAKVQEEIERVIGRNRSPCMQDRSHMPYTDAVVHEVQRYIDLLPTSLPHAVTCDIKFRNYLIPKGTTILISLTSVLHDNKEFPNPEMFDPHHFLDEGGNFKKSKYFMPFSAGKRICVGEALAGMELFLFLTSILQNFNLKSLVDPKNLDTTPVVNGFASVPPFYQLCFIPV

Mus musculus [2] = assay: Antiallergic activity in house dust mite-induced allergic airway disease BALB/c mouse model assessed as reduction in eosinophil level in bronchoalveolar lavage fluid at 40 mg/kg, po after 72 hrs of HDM challenge; format: functional, organism-based; set-up: dose 40 mg/kg; settings: Lung; how it was run: as §1
Cytochrome P450 2A6 = biological target: T2, Cytochrome P450 2A6 (Homo sapiens, UniProt P11509); assay: Inhibition of CYP2A6 (unknown origin); format: ADME
T2 sequence (P11509 whole entry): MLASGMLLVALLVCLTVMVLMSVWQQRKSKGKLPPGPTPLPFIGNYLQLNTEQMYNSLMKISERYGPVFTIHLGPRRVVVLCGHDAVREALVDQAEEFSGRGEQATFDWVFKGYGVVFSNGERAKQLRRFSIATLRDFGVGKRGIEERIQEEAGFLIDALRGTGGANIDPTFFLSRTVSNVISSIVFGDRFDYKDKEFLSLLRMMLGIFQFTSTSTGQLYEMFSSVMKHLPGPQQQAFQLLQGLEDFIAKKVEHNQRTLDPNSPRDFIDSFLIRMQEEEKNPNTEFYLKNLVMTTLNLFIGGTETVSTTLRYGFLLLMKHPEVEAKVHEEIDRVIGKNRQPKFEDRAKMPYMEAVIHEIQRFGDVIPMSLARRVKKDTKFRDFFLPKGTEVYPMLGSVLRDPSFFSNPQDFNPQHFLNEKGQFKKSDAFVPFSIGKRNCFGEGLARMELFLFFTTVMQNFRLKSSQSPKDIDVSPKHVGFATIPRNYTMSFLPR

[3] = biological target: T3, Prostaglandin D2 receptor 2 (Mus musculus, UniProt Q9Z2J6); assay: Inhibition of mouse CRTH2 receptor
T3 sequence (Q9Z2J6 whole entry): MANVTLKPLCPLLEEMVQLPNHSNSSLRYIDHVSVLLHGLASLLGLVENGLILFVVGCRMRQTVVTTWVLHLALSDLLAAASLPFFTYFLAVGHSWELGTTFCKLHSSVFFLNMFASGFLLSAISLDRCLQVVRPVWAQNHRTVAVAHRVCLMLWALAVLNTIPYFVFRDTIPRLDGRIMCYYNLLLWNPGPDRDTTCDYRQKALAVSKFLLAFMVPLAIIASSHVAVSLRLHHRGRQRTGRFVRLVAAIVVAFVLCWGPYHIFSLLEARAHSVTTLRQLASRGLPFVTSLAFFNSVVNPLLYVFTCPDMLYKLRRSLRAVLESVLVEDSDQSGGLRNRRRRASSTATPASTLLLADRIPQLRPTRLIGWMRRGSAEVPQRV

[4] = Half life in dog at 2 mg/kg, iv; format: ADME, organism-based, Canis lupus familiaris; set-up: dose 2 mg/kg, route intravenous; settings: in vivo
How it was run: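 Single intravenous dose of 2 mg/kg and single oral dose of 10 mg/kg, given separately, in rat, dog and monkey. Clearance and half-life taken from the iv arm; Cmax from the oral arm.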

[5] = Oral bioavailability in monkey at 10 mg/kg; format: ADME, organism-based, Macaca mulatta; settings: rhesus monkey, in vivo

- IC50 (Cytochrome P450 2B6): > 100 µM
- IC50 (Cytochrome P450 2C9): 55 µM
- IC50 (Cytochrome P450 2A6): > 100 µM
- IC50 [3]: 0.004 µM
- half-life [4]: 3.4 h
- bioavailability [5]: 69%
Structure (SMILES): Cc1c(-c2cn(C(C)C)c(=O)c3ccccc23)c2cc(F)ccc2n1CC(=O)O
- inhibition (Mus musculus [1]): Active
- inhibition (Mus musculus [2]): Active
